# Reference: ChEMBL document CHEMBL4665845, “CRISPR-Cas9 Genome-Wide Knockout Screen Identifies Mechanism of Selective Activity of Dehydrofalcarinol in Mesenchymal Stem-like Triple-Negative Breast Cancer Cells” (2020)
# The source made the active and inactive calls. The calls are words filed in the database; no cut-off is given here.
# Legend:
# [1] = tested on: MDA-MB-231; experiment: Growth inhibition of human MDA-MB-231 cells after 48 hrs by SRB assay; type: functional
# Summary of the method: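 Cells were exposed to compound for 48 h, and growth was read by sulforhodamine B staining. TGI (total growth inhibition concentration, μM) was taken from concentration–response curves, n = 3, means ± SEM. MDA-MB-231 cells were grown in IMEM with 10% FBS at 37 °C in 5% CO2.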
# [2] = tested on: BT-549; experiment: Growth inhibition of human BT-549 cells after 48 hrs by SRB assay; type: functional
# [3] = organism: Homo sapiens; experiment: Selectivity index, ratio of TGI for growth inhibitor of human BT-549 to TGI for growth inhibitor of human MDA-MB-231; type: functional
# [4] = tested on: MDA-MB-231; experiment: Cytotoxicity against human MDA-MB-231 cells harboring CRISPR/Cas9 assessed as reduction in cell viability at 300 nM by SRB assay; type: functional, cell-based
# [5] = tested on: TC-32; experiment: Antiproliferative activity against human TC-32 cells assessed as reduction in cell viability after 48 hrs by SRB assay; type: functional, cell-based
# [6] = tested on: SK-ES1; experiment: Antiproliferative activity against human SK-ES1 cells assessed as reduction in cell viability after 48 hrs by SRB assay; type: functional, cell-based
# [7] = tested on: MDA-MB-231; experiment: Induction of cell cycle arret in human MDA-MB-231 cells assessed as G2/M phase accumulation at LC50 concentration after 18 hrs by Krishan's staining based cell analyzer method; type: functional
# Summary of the method: (§1)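 MDA-MB-231 cells were treated at the LC50 concentration for 18 h, and cell cycle distribution was then assessed.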
# [8] = tested on: MDA-MB-231; experiment: Induction of cell cycle arret in human MDA-MB-231 cells assessed as G1 phase accumulation at LC50 concentration after 18 hrs by Krishan's staining based cell analyzer method; type: functional; summary of the method: as §1
# [9] = tested on: MDA-MB-231; experiment: Induction of cell cycle arret in human MDA-MB-231 cells assessed as S phase accumulation at LC50 concentration after 18 hrs by Krishan's staining based cell analyzer method; type: functional; summary of the method: as §1
# [10] = target: Ribosomal protein S6 kinase beta-1 (Homo sapiens) (UniProt P23443); experiment: Inhibition of phosphorylation of P70S6K at T389 residue in human MDA-MB-231 cells at 300 nM preincubated for 6 hrs followed FBS-stimulation and measured after 0.25 to 2 hrs by immunoblotting analysis; type: cell-based; settings: time hrs <=8
# Chain of Ribosomal protein S6 kinase beta-1 (Homo sapiens) (P23443 whole entry, looked up): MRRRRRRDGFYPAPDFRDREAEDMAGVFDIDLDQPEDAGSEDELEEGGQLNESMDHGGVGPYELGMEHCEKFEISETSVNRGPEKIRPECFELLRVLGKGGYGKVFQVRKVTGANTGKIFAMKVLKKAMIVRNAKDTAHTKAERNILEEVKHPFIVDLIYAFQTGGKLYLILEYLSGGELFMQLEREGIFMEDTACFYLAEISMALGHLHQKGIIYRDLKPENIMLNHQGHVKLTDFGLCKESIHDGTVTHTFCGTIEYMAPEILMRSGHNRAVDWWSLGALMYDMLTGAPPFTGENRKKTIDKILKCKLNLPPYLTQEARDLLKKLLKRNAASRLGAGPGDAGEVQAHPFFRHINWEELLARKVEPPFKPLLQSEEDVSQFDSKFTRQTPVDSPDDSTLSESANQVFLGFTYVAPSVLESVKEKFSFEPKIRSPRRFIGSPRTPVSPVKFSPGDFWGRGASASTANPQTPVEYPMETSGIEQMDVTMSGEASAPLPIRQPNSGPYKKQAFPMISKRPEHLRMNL
# [11] = tested on: MDA-MB-231; experiment: Effect on P70S6K regulation in human MDA-MB-231 cells at 300 nM preincubated for 6 hrs followed FBS-stimulation and measured after 0.25 to 2 hrs by immunoblotting analysis; type: functional, cell-based; settings: time hrs <=8
# [12] = target: Mitogen-activated protein kinase; ERK1/ERK2 (Homo sapiens) (UniProt P27361+P28482); experiment: Inhibition of phosphorylation of Erk1/2 in human MDA-MB-231 cells at 300 nM preincubated for 6 hrs followed FBS-stimulation and measured after 0.25 to 2 hrs by immunoblotting analysis; type: cell-based; settings: time hrs <=8
# Chain of Mitogen-activated protein kinase; ERK1/ERK2 (Homo sapiens) (P27361 whole entry, looked up): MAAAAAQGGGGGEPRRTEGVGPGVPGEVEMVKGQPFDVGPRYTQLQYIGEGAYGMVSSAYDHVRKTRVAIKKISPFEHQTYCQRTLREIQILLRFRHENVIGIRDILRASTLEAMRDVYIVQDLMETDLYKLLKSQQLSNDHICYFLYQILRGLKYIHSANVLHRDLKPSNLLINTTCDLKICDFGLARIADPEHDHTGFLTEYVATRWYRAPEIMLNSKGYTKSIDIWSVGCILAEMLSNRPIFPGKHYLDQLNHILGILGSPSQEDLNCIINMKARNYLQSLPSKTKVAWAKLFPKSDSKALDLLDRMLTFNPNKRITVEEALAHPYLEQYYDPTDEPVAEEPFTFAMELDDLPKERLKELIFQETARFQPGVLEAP
# Chain of Mitogen-activated protein kinase; ERK1/ERK2 (Homo sapiens) (P28482 whole entry, looked up): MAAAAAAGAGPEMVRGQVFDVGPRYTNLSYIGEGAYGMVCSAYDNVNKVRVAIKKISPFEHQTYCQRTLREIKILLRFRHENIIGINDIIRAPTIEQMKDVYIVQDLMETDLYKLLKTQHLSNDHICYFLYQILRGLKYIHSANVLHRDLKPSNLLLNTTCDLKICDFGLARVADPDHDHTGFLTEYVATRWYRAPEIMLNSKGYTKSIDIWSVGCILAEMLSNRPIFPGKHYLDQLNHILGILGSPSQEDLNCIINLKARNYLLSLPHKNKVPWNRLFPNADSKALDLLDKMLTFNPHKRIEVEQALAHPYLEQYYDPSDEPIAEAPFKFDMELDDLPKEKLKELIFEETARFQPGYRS
# [13] = tested on: MDA-MB-231; experiment: Effect on Erk1/2 regulation in human MDA-MB-231 cells at 300 nM preincubated for 6 hrs followed FBS-stimulation and measured after 0.25 to 2 hrs by immunoblotting analysis; type: functional, cell-based; settings: time hrs <=8
# [14] = target: Serine/threonine-protein kinase AKT (Homo sapiens) (UniProt P31751+Q9Y243+P31749); experiment: Inhibition of phosphorylation of Akt at S473 residue in human MDA-MB-231 cells at 300 nM preincubated for 6 hrs followed FBS-stimulation and measured after 0.25 to 2 hrs by immunoblotting analysis; type: cell-based; settings: time hrs <=8
# Chain of Serine/threonine-protein kinase AKT (Homo sapiens) (P31749 whole entry, looked up): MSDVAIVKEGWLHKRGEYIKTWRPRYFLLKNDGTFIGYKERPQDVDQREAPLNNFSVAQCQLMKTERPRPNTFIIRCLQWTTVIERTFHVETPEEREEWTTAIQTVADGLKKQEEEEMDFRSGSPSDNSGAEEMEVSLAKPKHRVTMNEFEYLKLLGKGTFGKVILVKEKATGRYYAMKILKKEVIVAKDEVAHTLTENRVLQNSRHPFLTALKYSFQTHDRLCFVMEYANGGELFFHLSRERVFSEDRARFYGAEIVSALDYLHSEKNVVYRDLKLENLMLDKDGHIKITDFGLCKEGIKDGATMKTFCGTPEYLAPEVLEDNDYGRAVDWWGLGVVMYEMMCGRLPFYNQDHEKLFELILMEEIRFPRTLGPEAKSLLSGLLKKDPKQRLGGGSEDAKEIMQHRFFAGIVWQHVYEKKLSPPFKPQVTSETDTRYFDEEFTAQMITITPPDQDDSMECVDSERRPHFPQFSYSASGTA
# Chain of Serine/threonine-protein kinase AKT (Homo sapiens) (P31751 whole entry, looked up): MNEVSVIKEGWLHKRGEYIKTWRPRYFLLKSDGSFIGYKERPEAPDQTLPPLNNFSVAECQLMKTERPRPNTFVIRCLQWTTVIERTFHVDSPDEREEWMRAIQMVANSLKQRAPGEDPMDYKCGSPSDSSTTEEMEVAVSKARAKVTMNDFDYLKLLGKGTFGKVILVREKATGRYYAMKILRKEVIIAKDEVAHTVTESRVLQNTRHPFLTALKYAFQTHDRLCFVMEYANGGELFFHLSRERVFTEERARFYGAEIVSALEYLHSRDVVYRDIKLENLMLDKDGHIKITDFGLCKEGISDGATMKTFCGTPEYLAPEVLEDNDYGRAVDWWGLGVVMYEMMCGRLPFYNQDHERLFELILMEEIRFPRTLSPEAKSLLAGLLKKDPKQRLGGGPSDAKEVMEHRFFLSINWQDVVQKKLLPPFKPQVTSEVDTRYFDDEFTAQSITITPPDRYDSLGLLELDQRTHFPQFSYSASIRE
# Chain of Serine/threonine-protein kinase AKT (Homo sapiens) (Q9Y243 whole entry, looked up): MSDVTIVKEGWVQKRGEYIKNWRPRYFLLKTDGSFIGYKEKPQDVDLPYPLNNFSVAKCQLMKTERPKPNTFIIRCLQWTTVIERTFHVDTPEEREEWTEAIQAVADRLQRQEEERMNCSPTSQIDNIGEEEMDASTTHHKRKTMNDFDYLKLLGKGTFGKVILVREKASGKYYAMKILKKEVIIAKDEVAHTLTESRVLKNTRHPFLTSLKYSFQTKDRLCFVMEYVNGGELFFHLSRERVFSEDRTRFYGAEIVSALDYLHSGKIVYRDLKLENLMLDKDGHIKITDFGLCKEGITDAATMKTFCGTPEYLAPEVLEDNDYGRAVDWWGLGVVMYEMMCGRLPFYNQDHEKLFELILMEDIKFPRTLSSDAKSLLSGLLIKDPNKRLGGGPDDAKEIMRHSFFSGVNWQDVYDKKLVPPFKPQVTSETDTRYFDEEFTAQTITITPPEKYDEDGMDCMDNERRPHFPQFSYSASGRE
# [15] = tested on: MDA-MB-231; experiment: Effect on Akt regulation in human MDA-MB-231 cells at 300 nM preincubated for 6 hrs followed FBS-stimulation and measured after 0.25 to 2 hrs by immunoblotting analysis; type: functional, cell-based; settings: time hrs <=8
# [16] = tested on: MDA-MB-231; experiment: Cytotoxicity against human MDA-MB-231 cells assessed as reduction in cell viability at 0.03 to 3 uM after 48 hrs in presence of GW9662 by SRB assay; type: functional, cell-based; settings: dose microM 0.03-3, time 48.0 hrs
# [17] = tested on: MDA-MB-453; experiment: Cytotoxicity against human MDA-MB-453 cells assessed as reduction in cell viability at 0.03 to 3 uM after 48 hrs in presence of GW9662 by SRB assay; type: functional, cell-based; settings: dose microM 0.03-3, time 48.0 hrs
# [18] = tested on: A673; experiment: Antiproliferative activity against human A673 cells assessed as reduction in cell viability after 48 hrs by SRB assay; type: functional, cell-based
# [19] = tested on: MDA-MB-231; experiment: Cytotoxicity against CRISPR/Cas9-mediated HSD17B11 knock-out human MDA-MB-231 cells at 1 uM incubated for 2 weeks; type: functional, cell-based
# Summary of the method: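 Doxycycline-inducible Cas9 MDA-MB-231 cells were transduced with the pooled Brunello sgRNA lentiviral library (0.005 μg/mL polybrene, 5 h), then selected in 1 μg/mL puromycin for 72 h. Cas9 was induced with 50 ng/mL doxycycline for 48 h. Cells were treated with 1 μM for 14 days, refreshing medium and compound every 3–4 days, and recovered 2 days before sgRNA sequencing. Enrichment was compared with input and vehicle.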
# [20] = tested on: MDA-MB-231; experiment: Cytotoxicity against HSD17B11 siRNA knock-out human MDA-MB-231 cells assessed as reduction in cell viability at 300 nM incubated for 48 hrs by SRB assay; type: functional, cell-based
# Summary of the method: (§2)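 MDA-MB-231 cells were reverse-transfected with HSD17B11 siRNA (12.5 nM final, 0.025% RNAiMAX, antibiotic-free medium) or mock for 48 h. Cells were then replated, allowed to attach for 4–6 h, and treated for 48 h. Read-out was SRB viability and TGI, n = 3. Knockdown vs mock was compared by paired two-tailed t-test.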
# [21] = Ratio of TGI for cytotoxicity against HSD17B11 siRNA knock-out human MDA-MB-231 cells to TGI for cytotoxicity against human MDA-MB-231 cells; type: functional; summary of the method: as §2
# [22] = tested on: BT-549; experiment: Cytotoxicity against human BT-549 cells over expressing HSD17B11 assessed as reduction in cell viability at 1 to 10 uM by SRB assay; type: functional, cell-based; settings: dose microM 1-10
# Summary of the method: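 BT-549 cells were transfected with a plasmid expressing HSD17B11-GFP from a constitutive CMV promoter, with mock-transfected cells as control. Overexpression was confirmed by immunoblot, and sensitivity was measured by SRB assay.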
# [23] = tested on: RD; experiment: Antiproliferative activity against human RDES cells assessed as reduction in cell viability after 48 hrs by SRB assay; type: functional, cell-based
# [24] = tested on: MDA-MB-157; experiment: Growth inhibition of human MDA-MB-157 cells after 48 hrs by SRB assay; type: functional
# [25] = tested on: HCC1806; experiment: Growth inhibition of human HCC1806 cells after 48 hrs by SRB assay; type: functional
# [26] = tested on: MDA-MB-468; experiment: Growth inhibition of human MDA-MB-468 cells after 48 hrs by SRB assay; type: functional
# [27] = tested on: MDA-MB-453; experiment: Growth inhibition of human MDA-MB-453 cells after 48 hrs by SRB assay; type: functional
# [28] = organism: Homo sapiens; experiment: Selectivity index, ratio of LC50 for growth inhibitor of human MDA-MB-157 to LC50 for growth inhibitor of human MDA-MB-231; type: functional
# Summary of the method: (§3)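 Selectivity index is the LC50 of the named TNBC line divided by the LC50 in MDA-MB-231 cells.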
# [29] = organism: Homo sapiens; experiment: Selectivity index, ratio of LC50 for growth inhibitor of human BT-549 to LC50 for growth inhibitor of human MDA-MB-231; type: functional; summary of the method: as §3
# [30] = organism: Homo sapiens; experiment: Selectivity index, ratio of LC50 for growth inhibitor of human […] to LC50 for growth inhibitor of human MDA-MB-231; type: functional; summary of the method: as §3
# [31] = organism: Homo sapiens; experiment: Selectivity index, ratio of LC50 for growth inhibitor of human MDA-MB-468 to LC50 for growth inhibitor of human MDA-MB-231; type: functional; summary of the method: as §3
# [32] = organism: Homo sapiens; experiment: Selectivity index, ratio of LC50 for growth inhibitor of human MDA-MB-453 to LC50 for growth inhibitor of human MDA-MB-231; type: functional; summary of the method: as §3
# [33] = tested on: MDA-MB-231; experiment: Cytotoxicity against human MDA-MB-231 cells assessed as reduction in cell viability at 0.03 to 3 uM after 48 hrs by SRB assay; type: functional, cell-based; settings: dose microM 0.03-3, time 48.0 hrs
# [34] = tested on: MDA-MB-453; experiment: Cytotoxicity against human MDA-MB-453 cells assessed as reduction in cell viability at 0.03 to 3 uM after 48 hrs by SRB assay; type: functional, cell-based; settings: dose microM 0.03-3, time 48.0 hrs
# [35] = read-out: LC50 (the source's name)
smiles,measurement,setting,value
C=CCCCCC/C=C\CC#CC#CC(O)CC (configuration not stated),TGI,[1],3300 nM
same,TGI,[2],7000 nM
same,Selectivity Index,[3],2.1
C=CCCC/C=C\CC#CC#CC(O)C=C (mixture of isomers),TGI,[1],490 nM
same,TGI,[2],2400 nM
same,Selectivity Index,[3],4.9
C=CCCCCC/C=C\CC#CC#CC(O)C=C (mixture of isomers),Activity,[4],Active
same,Activity,[5],Active
same,Activity,[6],Active
same,Activity,[7],inactive
same,Activity,[8],inactive
same,Activity,[9],inactive
same,inhibition,[10],inactive
same,Activity,[11],inactive
same,inhibition,[12],inactive
same,Activity,[13],inactive
same,inhibition,[14],inactive
same,Activity,[15],inactive
same,Activity,[16],Active
same,Activity,[17],Active
same,Activity,[18],Active
same,Activity,[19],inactive
same,Activity,[20],inactive
same,Ratio,[21],1.7
same,Activity,[22],inactive
same,Activity,[23],Active
C=CCCCC/C=C\CC#CC#C[C@@H](O)C=C,GI50,[1],74 nM
same,TGI,[1],120 nM
same,CC50,[1]; [35],210 nM
same,GI50,[24],190 nM
same,TGI,[24],300 nM
same,CC50,[24]; [35],510 nM
same,GI50,[2],390 nM
same,TGI,[2],850 nM
same,CC50,[2]; [35],1900 nM
same,GI50,[25],390 nM
same,TGI,[25],880 nM
same,CC50,[25]; [35],1900 nM
same,GI50,[26],1300 nM
same,TGI,[26],3.1 µM
same,CC50,[26]; [35],5.4 µM
same,GI50,[27],1700 nM
same,TGI,[27],5.1 µM
same,CC50,[27]; [35],9.8 µM
same,RatioLC50,[28],2.4
same,RatioLC50,[29],9
same,RatioLC50,[30],9
same,RatioLC50,[31],26
same,RatioLC50,[32],47
same,Selectivity Index,[3],4.7
CN(CCOc1ccc(CC2SC(=O)NC2=O)cc1)c1ccccn1 (configuration not stated),Activity,[33],inactive
same,Activity,[34],inactive
C=CCCC/C=C\C(C#CC#C[C@H](O)C=C)OC(C)=O (some centres not stated),TGI,[1],2500 nM
same,TGI,[2],2000 nM
same,Selectivity Index,[3],0.8
C=CCCCCC(O)/C=C/C#CC#CC(O)CC (mixture of isomers),TGI,[1],4800 nM
same,TGI,[2],> 10000 nM
